{"source": "ChEMBL document CHEMBL3244426", "about": "“Synthesis and biological activities of ftorafur metabolites. 3'- and 4'-hydroxyftorafur” (1979)", "format_in_all_cases": "functional", "key": {"HeLa [1]": {"tested_on": "HeLa", "assay": "Inhibition of cell cycle traverse in human HeLa cells assessed as mitotic index at 200 ug/ml after 16 hrs", "set-up": "scale not given: the % may be the effect or the level left", "procedure,_shortened": "(§1)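 HeLa cells were plated at 3.5 × 10^5 per 35-mm dish in Eagle's MEM with 10% fetal calf serum and antibiotics the day before. They were then exposed to drug in the same medium with 0.05 µg/mL colcemid for 16 h. Cells were trypsinized, cytocentrifuged onto slides and fixed in 3:1 MeOH–AcOH. The read-out was the mitotic index, mitotic cells as a percentage of cells counted.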"}, "HeLa [2]": {"tested_on": "HeLa", "assay": "Growth inhibition of human HeLa cells", "details": "read-out: ID50"}, "L1210 [3]": {"tested_on": "L1210", "assay": "In-vivo antitumor activity against mouse L1210 cells at 80 mg/kg relative to control"}, "HeLa [4]": {"tested_on": "HeLa", "assay": "Inhibition of cell cycle traverse in human HeLa cells assessed as mitotic index at 100 ug/ml after 16 hrs", "set-up": "scale not given: the % may be the effect or the level left", "procedure,_shortened": "as §1"}, "L1210 [5]": {"tested_on": "L1210", "assay": "In-vivo antitumor activity against mouse L1210 cells at 60 mg/kg relative to control"}, "L1210 [6]": {"tested_on": "L1210", "assay": "In-vivo antitumor activity against mouse L1210 cells at 100 mg/kg relative to control"}, "HeLa [7]": {"tested_on": "HeLa", "assay": "Inhibition of cell cycle traverse in human HeLa cells assessed as mitotic index at 12.5 ug/ml after 16 hrs", "set-up": "scale not given: the % may be the effect or the level left", "procedure,_shortened": "(§2)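 HeLa cells (3.5 × 10^5) plated the day before in Eagle's MEM with 10% fetal calf serum and antibiotics. Drug added in the same medium with colcemid 0.05 µg/mL, incubated about 16 h. Cells trypsinized, cytocentrifuged onto slides, fixed in 3:1 MeOH-AcOH. Mitotic and interphase cells counted; mitotic index = % of total. Lower index means greater inhibition of cell cycle traverse.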"}, "L1210 [8]": {"tested_on": "L1210", "assay": "In-vivo antitumor activity against mouse L1210 cells at 20 mg/kg relative to control"}, "HeLa [9]": {"tested_on": "HeLa", "assay": "Inhibition of cell cycle traverse in human HeLa cells assessed as mitotic index at 50 ug/ml after 16 hrs", "set-up": "scale not given: the % may be the effect or the level left", "procedure,_shortened": "as §2"}, "HeLa [10]": {"tested_on": "HeLa", "assay": "Inhibition of cell cycle traverse in human HeLa cells assessed as mitotic index at 25 ug/ml after 16 hrs", "set-up": "scale not given: the % may be the effect or the level left", "procedure,_shortened": "as §2"}}}
{"smiles": "O=c1[nH]c(=O)n(C2CCCO2)cc1F", "note": "(racemic) [TEGAFUR]", "values": [{"measurement": "Activity", "setting": "HeLa [1]", "value": 36, "unit": "%"}, {"measurement": "ED50", "setting": "HeLa [2]", "value": 200, "unit": "µg/mL"}, {"measurement": "T/C", "setting": "L1210 [3]", "value": 102, "unit": "%"}, {"measurement": "Activity", "setting": "HeLa [4]", "value": 60.3, "unit": "%"}]}
{"smiles": "O=c1[nH]c(=O)n([C@@H]2OCC[C@H]2O)cc1F", "note": "(relative stereo)", "values": [{"measurement": "Activity", "setting": "HeLa [1]", "value": 34.7, "unit": "%"}, {"measurement": "T/C", "setting": "L1210 [3]", "value": 98, "unit": "%"}, {"measurement": "Activity", "setting": "HeLa [4]", "value": 64, "unit": "%"}, {"measurement": "T/C", "setting": "L1210 [5]", "value": 108, "unit": "%"}, {"measurement": "T/C", "setting": "L1210 [6]", "value": 96, "unit": "%"}]}
{"smiles": "O=c1[nH]c(=O)n([C@H]2C[C@@H](O)CO2)cc1F", "note": "(relative stereo)", "values": [{"measurement": "Activity", "setting": "HeLa [1]", "value": 44, "unit": "%"}, {"measurement": "T/C", "setting": "L1210 [3]", "value": 91, "unit": "%"}, {"measurement": "Activity", "setting": "HeLa [4]", "value": 63.3, "unit": "%"}, {"measurement": "T/C", "setting": "L1210 [5]", "value": 106, "unit": "%"}, {"measurement": "T/C", "setting": "L1210 [6]", "value": 114, "unit": "%"}]}
{"smiles": "O=c1[nH]cc(F)c(=O)[nH]1", "note": "[FLUOROURACIL]", "values": [{"measurement": "Activity", "setting": "HeLa [7]", "value": 45.7, "unit": "%"}, {"measurement": "T/C", "setting": "L1210 [8]", "value": 153, "unit": "%"}, {"measurement": "Activity", "setting": "HeLa [9]", "value": 31.7, "unit": "%"}, {"measurement": "Activity", "setting": "HeLa [10]", "value": 35.8, "unit": "%"}]}
